In brackets after ≈: the same amount, converted by molar mass.
Tests used:
Assay type in all cases: cell-based
[1] = Cytotoxicity against human BT474 cells by MTT assay; conditions: BT-474
In short: (§1)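 In vitro cytotoxicity by MTT colorimetric read-out on human tumor cultures: BT474 (breast carcinoma), CHAGO (lung carcinoma), Hep-G2 (hepatocarcinoma), KATO-3 (gastric carcinoma) and SW-620 (colon carcinoma). Each pure isolate was tested on all five lines.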

[2] = Cytotoxicity against human CHAGO cells by MTT assay; in short: as §1
HepG2 = assay: Cytotoxicity against human HepG2 cells by MTT assay; in short: as §1
[3] = Cytotoxicity against human KATO3 cells by MTT assay; in short: as §1
SW-620 = assay: Cytotoxicity against human SW620 cells by MTT assay; in short: as §1

Structure (SMILES) | IC50 [1] | IC50 [2] | IC50 (HepG2) | IC50 [3] | IC50 (SW-620)
C/C1=C\CC[C@](C)(O)/C=C/[C@H](C(C)C)CCc2coc(c2)C1 [FURANOCEMBRANOID 1] | 7.8 µg/mL (≈ 25.8 µM) | 7 µg/mL (≈ 23.1 µM) | 5.6 µg/mL (≈ 18.5 µM) | 5.9 µg/mL (≈ 19.5 µM) | 6.3 µg/mL (≈ 20.8 µM)
CC(C)[C@H]1/C=C/[C@@](C)(O)CC[C@@H]2O[C@@]2(C)Cc2cc(co2)CC1 [FURANOCEMBRANOID 2] | 9.5 µg/mL (≈ 29.8 µM) | > 10 µg/mL | > 10 µg/mL | 6.8 µg/mL (≈ 21.4 µM) | 9.9 µg/mL (≈ 31.1 µM)
CC(C)[C@H]1/C=C/[C@@](C)(O)CC[C@@H](O)[C@@](C)(O)Cc2cc(co2)CC1 [FURANOCEMBRANOID 3] | 9.6 µg/mL (≈ 28.5 µM) | 7.1 µg/mL (≈ 21.1 µM) | 5.7 µg/mL (≈ 16.9 µM) | 8.2 µg/mL (≈ 24.4 µM) | 5.6 µg/mL (≈ 16.6 µM)
CC(C)[C@H]1/C=C/[C@@](C)(O)CC[C@@H](O)[C@@](C)(O)C[C@H]2C=C(CC1)C(=O)O2 [FURANOCEMBRANOID 4] | 9.6 µg/mL (≈ 27.2 µM) | 9.3 µg/mL (≈ 26.4 µM) | 6.1 µg/mL (≈ 17.3 µM) | 8.1 µg/mL (≈ 23 µM) | 6 µg/mL (≈ 17 µM)
